Assay [1] concerns Escherichia coli. In words: Inhibition of recombinant Escherichia coli N-terminal His-tagged rhomboid protease GlpG expressed in Escherichia coli C43(DE3) cells at 250 uM using gurken as substrate preincubated for 30 mins followed by substrate addition measured after 90 mins by SDS-PAGE analysis.
The nature of assay [2]: Inhibition of recombinant Escherichia coli N-terminal His-tagged rhomboid protease GlpG expressed in Escherichia coli C43(DE3) cells using KSp76 as substrate incubated for 1 hr followed by substrate addition by fluorescence assay. The method in brief: (§1)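 Started with 10 µM quenched fluorogenic peptide (KSp35 or KSp76). Fluorescence normalized to DMSO and plotted against log concentration; apparent IC50 from nonlinear regression.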

Assay [3] addresses Chymotrypsinogen A (Bos taurus) (UniProt P00766). In words: Inhibition of bovine alpha-chymotrypsin at 250 uM using N-Succinyl-Ala-AlaPro-Phe-p-nitroanilide as substrate incubated for 30 mins followed by substrate addition measured over 5 mins by spectroscopic method.
Another assay is filed under the species Bos taurus. In words: Inhibition of bovine pancreas trypsin at 10 uM using Z-Gly-Gly-Argaminomethylcoumarin as substrate preincubated for 30 mins followed by substrate addition measured at 1 min time interval for 5 mins by fluorescence assay. The method in brief:
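Compound or DMSO preincubated with 10 nM bovine pancreatic trypsin in PBS for 30 min at 30°C. Started with Z-Gly-Gly-Arg-AMC (1 mM stock). AMC fluorescence (ex 340/em 440) read every 1 min for 5 min. Initial slope gives velocity; % activity = V inhibitor/V DMSO × 100.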

Assay [4] concerns the target T1, Neutrophil elastase (Homo sapiens) (UniProt P08246).
T1 sequence (whole entry): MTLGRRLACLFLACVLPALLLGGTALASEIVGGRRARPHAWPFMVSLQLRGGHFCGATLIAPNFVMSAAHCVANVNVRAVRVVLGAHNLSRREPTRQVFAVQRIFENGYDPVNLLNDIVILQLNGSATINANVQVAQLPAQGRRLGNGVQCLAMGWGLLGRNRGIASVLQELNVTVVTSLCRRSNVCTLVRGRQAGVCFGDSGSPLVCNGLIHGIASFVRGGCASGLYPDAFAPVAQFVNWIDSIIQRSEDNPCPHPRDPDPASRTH
In words: Inhibition of human neutrophil elastase at 10 uM using N-Methoxysuccinyl-Ala-Ala-Pro-Val-p-nitroanilid as substrate preincubated for 20 mins followed by substrate addition measured at 1 min time interval for 5 mins by fluorescence assay.

Assay [5] deals with T2, Cathepsin G (Homo sapiens) (UniProt P08311).
T2 sequence (whole entry): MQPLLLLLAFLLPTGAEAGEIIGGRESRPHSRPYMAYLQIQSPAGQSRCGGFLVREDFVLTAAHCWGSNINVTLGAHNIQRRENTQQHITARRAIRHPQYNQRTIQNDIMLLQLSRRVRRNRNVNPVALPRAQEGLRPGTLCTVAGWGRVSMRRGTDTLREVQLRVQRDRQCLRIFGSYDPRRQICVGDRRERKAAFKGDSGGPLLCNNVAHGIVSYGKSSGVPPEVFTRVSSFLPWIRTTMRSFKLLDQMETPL
In words: Inhibition of human neutrophil cathepsin G at 10 uM using N-Succinyl-Ala-Ala-Pro-Phe-p-nitroanilide as substrate preincubated for 30 mins followed by substrate addition measured at 1 min time interval for 5 mins by fluorescence assay. Conditions: in the assay text read “absorbance assay” for “fluorescence assay”. An outline of the steps:
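Compound or DMSO preincubated with 200 nM human neutrophil cathepsin G for 30 min at 37°C in 100 mM HEPES, 500 mM NaCl, pH 7.4. Started with Suc-AAPF-pNA (2 mM stock). Absorbance at 410 nm read every 1 min for 5 min. Initial slope gives velocity; % activity relative to DMSO.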

Assay [6] relates to Escherichia coli. In words: Binding affinity to wild type recombinant Escherichia coli rhomboid protease GlpG expressed in Escherichia coli C43(DE3) cells by electrospray mass spectrometric analysis. The method in brief: (§2)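 GlpG (wild type or rhomboid mutants) expressed in E. coli C43(DE3) and purified, then reacted in vitro with compound or vehicle. Covalent adduct detected by electrospray mass spectrometry as an added peak with the expected mass shift over free enzyme. Two independent experiments.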

Assay [7] has as its system T3, Rhomboid protease GlpG (Escherichia coli (strain K12)), P09391 [S201T].
T3 sequence (whole entry): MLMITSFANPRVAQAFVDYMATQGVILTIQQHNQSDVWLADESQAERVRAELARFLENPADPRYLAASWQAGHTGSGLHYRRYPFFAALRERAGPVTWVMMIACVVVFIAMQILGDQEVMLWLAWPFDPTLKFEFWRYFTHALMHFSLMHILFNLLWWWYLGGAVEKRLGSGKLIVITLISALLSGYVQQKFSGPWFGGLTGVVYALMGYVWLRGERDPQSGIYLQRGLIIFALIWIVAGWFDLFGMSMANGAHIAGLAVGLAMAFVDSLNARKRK
In words: Binding affinity to recombinant Escherichia coli rhomboid protease GlpG S201T mutant expressed in Escherichia coli C43(DE3) cells by electrospray mass spectrometric analysis. An outline of the steps:
as §2

The test system of assay [8] is T4, Rhomboid protease GlpG (Escherichia coli (strain K12)), P09391 [H254A].
T4 sequence (whole entry): T3 sequence (whole entry) with T201S, H254A
In words: Binding affinity to recombinant Escherichia coli rhomboid protease GlpG H254A mutant expressed in Escherichia coli C43(DE3) cells by electrospray mass spectrometric analysis. An outline of the steps: as §2

Assay [9] addresses T5, Rhomboid protease GlpG (Escherichia coli (strain K12)) (UniProt P09391).
T5 sequence (whole entry): T3 sequence (whole entry) with T201S
In words: Binding affinity to recombinant Escherichia coli rhomboid protease GlpG His150 mutant expressed in Escherichia coli C43(DE3) cells by electrospray mass spectrometric analysis. An outline of the steps: as §2

Assay [10] concerns Escherichia coli. In words: Reversible inhibition of recombinant Escherichia coli N-terminal His-tagged rhomboid protease GlpG expressed in Escherichia coli C43(DE3) cells assessed as recovery of enzyme activity at 50 uM using KSp76 as substrate preincubated for 1 hr followed by substrate addition measured over 120 mins by rapid dilution based fluorescence assay. An outline of the steps:
(§3)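 Rapid-dilution recovery. Inhibitor preincubated 1 h with 0.4 µM GlpG in 20 mM HEPES-NaOH pH 7.4, 150 mM NaCl, 0.05% DDM, then diluted 100-fold into buffer with 10 µM KSp76. Fluorescence (ex 553/em 583) monitored continuously for 120 min.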

The target of the next assay is Chymotrypsinogen A (Bos taurus, UniProt P00766). In words: Inhibition of bovine pancreas alpha-chymotrypsin using KSp21 as substrate preincubated for 30 mins followed by substrate addition measured after 50 to 60 mins by fluorescence assay.
The nature of assay [11]: Inhibition of recombinant Escherichia coli N-terminal His-tagged rhomboid protease GlpG expressed in Escherichia coli C43(DE3) cells using KSp53 as substrate incubated for 1 hr followed by substrate addition by fluorescence assay. Conditions: in the assay text read “KSp35” for “KSp53”. The method in brief: as §1
Assay [12] has as its system Escherichia coli. In words: Reversible inhibition of recombinant Escherichia coli N-terminal His-tagged rhomboid protease GlpG expressed in Escherichia coli C43(DE3) cells assessed as recovery of enzyme activity at 10 uM using KSp76 as substrate preincubated for 1 hr followed by substrate addition measured over 120 mins by rapid dilution based fluorescence assay. An outline of the steps: as §3

The subject of assay [13] is Escherichia coli. In words: Reversible inhibition of recombinant Escherichia coli N-terminal His-tagged rhomboid protease GlpG expressed in Escherichia coli C43(DE3) cells assessed as recovery of enzyme activity at 1 uM using KSp76 as substrate preincubated for 1 hr followed by substrate addition measured over 120 mins by rapid dilution based fluorescence assay. An outline of the steps: as §3

Residue numbers refer to the chain shown, from its start. Active and inactive are the calls of the source. No cut-off for these calls is given here.

In the case of `O=c1oc(-c2cccc(F)c2)nc2ccccc12`, the inhibition entry with Escherichia coli [1] was “inactive”.
Same read-out and setting: to `O=c1oc(-c2ccco2)nc2ccccc12` belongs “inactive”.
`CCC(=O)Oc1c(/C=C/c2nc3ccccc3c(=O)o2)cccc1OC`: the inhibition entry with Escherichia coli [1] was “inactive”.
Take `O=c1oc(-c2cccc(Br)c2)nc2ccccc12`: in the assay on Escherichia coli [1], the inhibition result was “inactive”.
On to `O=c1oc(/C=C/c2ccccc2Cl)nc2ccccc12`, for which the inhibition result (with Escherichia coli [1]; in assay [5]; with Escherichia coli [10]) was “Active” throughout. Moreover, in assay [2], the IC50 was 4.4 µM. Further, the inhibition entry (in assay [3]; in the assay listed under Bos taurus; in [4]) was “inactive” throughout. The result (in the assay with Escherichia coli [6]; in [9]) was Active. Moreover, the outcome in assay [7] and in assay [8] was inactive.
For `O=c1oc(/C=C/c2ccc(F)c(F)c2)nc2ccccc12`, the inhibition result in the assay with Escherichia coli [1] is “inactive”.
`O=c1oc(-c2ccc(F)cc2)nc2ccccc12`: the inhibition entry in the assay with Escherichia coli [1] is “inactive”.
Take `O=c1oc(Cl)c(Cl)c2ccccc12`: the inhibition result (in the assay filed under Bos taurus; in assay [4]) was “Active” in each case. This compound registered an IC50 against Chymotrypsinogen A of 3.5 µM.
`O=c1oc(-c2ccccc2F)nc2ccccc12`: the inhibition result in the assay on Escherichia coli [1] was “inactive”.
In the case of `O=c1oc(/C=C/c2ccccc2)nc2ccccc12`, the inhibition entry (in the assay on Escherichia coli [1]; in assay [5]) was “Active” throughout. Besides, the IC50 in assay [11] was 3.7 µM. For the same compound, the inhibition entry (in assay [3]; in the assay listed under Bos taurus; in assay [4]) was “inactive” each time. Moreover, the result in the assay with Escherichia coli [6] was Active.
With `O=c1oc(-c2ccccc2)nc2ccccc12`, the inhibition result with Escherichia coli [1] is “inactive”.
For `COc1ccc(/C=C/c2nc3ccccc3c(=O)o2)cc1`, in the assay with Escherichia coli [1], the inhibition result is “Active”. For the same compound, the IC50 in assay [11] amounted to 48 µM. Also, the inhibition result (in the assay listed under Bos taurus; in assay [4]; in [5]) was “inactive” in each case.
For `COc1oc(=O)c2cc(N)ccc2c1Cl`, the inhibition result in the assay on Escherichia coli [12] is “inactive”.
For the compound `COc1ccc(-c2nc3ccccc3c(=O)o2)cc1`, the inhibition result in the assay with Escherichia coli [1] is “inactive”.
For `O=C1CC(c2ccccc2)N1C(=O)Oc1ccccc1` (configuration not stated), in the assay on Escherichia coli [13], the inhibition entry was “Active”.

Usually IC50 stands for the concentration at which inhibition is half-maximal.

The record behind these values is ChEMBL document CHEMBL4184297, “Discovery and validation of 2-styryl substituted benzoxazin-4-ones as a novel scaffold for rhomboid protease inhibitors” (Bioorg Med Chem Lett, 2018).
